pIC50: −log10 of the molar value. Blank lines part the entries; values can stand above or below the molecule they belong to.
Tests used:
[1] = Inhibition of HDAC in human HeLa cell nuclear extract using COLOR DE LYS as substrate by fluorometric analysis; type: cell-free
[2] = molecular target: T1, Receptor tyrosine-protein kinase erbB-2 (Homo sapiens, UniProt P04626); assay: Inhibition of HER2 (unknown origin) assessed as remaining ATP level measured after 15 mins by luminescence analysis
How it was run: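 Kinase run as a contracted HTRF assay. Compounds in 3-fold dilution in 2.5% DMSO/kinase buffer, mixed with kinase and substrate, preincubated 15 min at RT. ATP added to start, reaction 30 min at RT. Stopped with Streptavidin-XL665 plus europium-cryptate TK antibody (1:100). Excitation 320 nm, 665/615 nm emission ratio. IC50 from inhibition curves, results from 2 assays.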

cells [3] = type: functional, cell-based; conditions: Homo sapiens, BT-474, 48 h
[4] = molecular target: T2, Epidermal growth factor receptor (Homo sapiens, UniProt P00533)
[5] = molecular target: T3, Protein deacetylase HDAC6 (Homo sapiens, UniProt Q9UBN7); assay: Inhibition of HDAC6 (unknown origin) using acetylated peptide substrate preincubated for 15 mins followed by substrate addition measured after 60 mins by fluorescence analysis
T3 sequence (Q9UBN7 whole entry): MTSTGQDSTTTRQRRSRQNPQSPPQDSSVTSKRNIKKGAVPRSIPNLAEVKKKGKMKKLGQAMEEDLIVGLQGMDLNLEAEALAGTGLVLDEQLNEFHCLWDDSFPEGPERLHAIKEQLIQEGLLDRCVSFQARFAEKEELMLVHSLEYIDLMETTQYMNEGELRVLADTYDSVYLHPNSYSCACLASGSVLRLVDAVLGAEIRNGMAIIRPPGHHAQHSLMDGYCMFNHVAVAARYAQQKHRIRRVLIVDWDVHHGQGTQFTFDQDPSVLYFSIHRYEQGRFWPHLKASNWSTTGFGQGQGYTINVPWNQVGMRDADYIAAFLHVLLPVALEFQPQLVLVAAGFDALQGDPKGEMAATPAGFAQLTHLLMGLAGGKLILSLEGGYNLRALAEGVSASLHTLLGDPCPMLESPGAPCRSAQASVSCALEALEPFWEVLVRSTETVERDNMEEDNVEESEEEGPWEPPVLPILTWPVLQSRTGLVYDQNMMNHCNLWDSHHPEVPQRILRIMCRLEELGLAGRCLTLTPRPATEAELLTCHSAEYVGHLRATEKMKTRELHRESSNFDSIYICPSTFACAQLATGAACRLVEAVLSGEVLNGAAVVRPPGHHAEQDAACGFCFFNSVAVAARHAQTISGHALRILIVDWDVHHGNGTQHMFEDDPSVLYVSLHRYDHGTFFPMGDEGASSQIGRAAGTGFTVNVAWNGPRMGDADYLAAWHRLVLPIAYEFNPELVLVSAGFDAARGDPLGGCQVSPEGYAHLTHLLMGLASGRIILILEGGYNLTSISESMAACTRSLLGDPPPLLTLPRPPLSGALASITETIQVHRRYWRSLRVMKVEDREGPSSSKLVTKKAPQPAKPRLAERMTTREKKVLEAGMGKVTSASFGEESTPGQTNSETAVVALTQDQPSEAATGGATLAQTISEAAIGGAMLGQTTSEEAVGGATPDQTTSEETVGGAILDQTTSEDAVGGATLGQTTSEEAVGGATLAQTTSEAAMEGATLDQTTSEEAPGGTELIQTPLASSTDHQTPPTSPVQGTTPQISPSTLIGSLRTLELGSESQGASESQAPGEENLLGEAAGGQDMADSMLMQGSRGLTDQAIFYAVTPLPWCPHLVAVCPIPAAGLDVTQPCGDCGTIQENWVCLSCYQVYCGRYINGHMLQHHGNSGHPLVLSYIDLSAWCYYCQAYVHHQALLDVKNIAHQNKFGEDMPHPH

Histone deacetylase 1 = Histone deacetylase 1 (Homo sapiens, UniProt Q13547); assay: Inhibition of HDAC1 (unknown origin) using acetylated peptide substrate preincubated for 15 mins followed by substrate addition measured after 60 mins by fluorescence analysis
cells [6] = type: functional, cell-based; conditions: Homo sapiens, A549, 48 h
BT-474 [7] = assay: Induction of apoptosis in human BT474 cells assessed as viable cells at 1 uM measured after 48 hrs by Annexin V-FITC/propidium iodide staining based flow cytometry (reference value: 96.76%); type: functional; conditions: BT-474, 48 h, read-out: Activity
BT-474 [8] = assay: Induction of apoptosis in human BT474 cells assessed as early apoptotic cells at 2.5 uM measured after 48 hrs by Annexin V-FITC/propidium iodide staining based flow cytometry (reference value: 2.87%); type: functional
[9] = molecular target: T2, Epidermal growth factor receptor; assay: Inhibition of EGFR in human A549 cells assessed as suppression of EGFR phosphorylation at Tyr1068 residue measured after 24 hrs by Western blot analysis; type: cell-based
How it was run: (§1)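 A549 cells treated 24 h across a dose range. Lysate protein (20-40 µg) run on 7.5%-15% SDS-PAGE and blotted to PVDF. Membranes blocked 2 h in TBST with 5% BSA. Primary antibody (p-EGFR Tyr1068, p-EGFR Tyr1173, total EGFR, acetyl-histone H3 Lys27) applied 8-12 h at 4°C. HRP secondary, chemiluminescent detection.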

BT-474 [10] = assay: Induction of apoptosis in human BT474 cells assessed as late apoptotic cells at 1 uM measured after 48 hrs by Annexin V-FITC/propidium iodide staining based flow cytometry (reference value: 0.32%); type: functional
cells [11] = conditions: Homo sapiens, A-431, 48 h
A549 = assay: Inhibition of HDAC in human A549 cells assessed as activation of H3 hyperacetylation measured after 24 hrs by Western blot analysis; type: cell-based; how it was run: as §1
[12] = molecular target: T2, Epidermal growth factor receptor; assay: Inhibition of EGFR in human A549 cells assessed as suppression of EGFR phosphorylation at Tyr1173 residue measured after 24 hrs by Western blot analysis; type: cell-based; how it was run: as §1
BT-474 [13] = assay: Induction of apoptosis in human BT474 cells assessed as late apoptotic cells at 2.5 uM measured after 48 hrs by Annexin V-FITC/propidium iodide staining based flow cytometry (reference value: 0.32%); type: functional
BT-474 [14] = assay: Induction of apoptosis in human BT474 cells assessed as viable cells at 2.5 uM measured after 48 hrs by Annexin V-FITC/propidium iodide staining based flow cytometry (reference value: 96.76%); type: functional; conditions: BT-474, 48 h, read-out: Activity
BT-474 [15] = assay: Induction of apoptosis in human BT474 cells assessed as early apoptotic cells at 5 uM measured after 48 hrs by Annexin V-FITC/propidium iodide staining based flow cytometry (reference value: 2.87%); type: functional
[16] = molecular target: T1, Receptor tyrosine-protein kinase erbB-2; conditions: BT-474, 25 uM
cells [17] = conditions: Homo sapiens, NCI-H1975, 48 h
[18] = molecular target: T1, Receptor tyrosine-protein kinase erbB-2; conditions: BT-474, 1 uM
BT-474 [19] = assay: Induction of apoptosis in human BT474 cells assessed as late apoptotic cells at 5 uM measured after 48 hrs by Annexin V-FITC/propidium iodide staining based flow cytometry (reference value: 0.32%); type: functional
BT-474 [20] = assay: Induction of apoptosis in human BT474 cells assessed as early apoptotic cells at 1 uM measured after 48 hrs by Annexin V-FITC/propidium iodide staining based flow cytometry (reference value: 2.87%); type: functional
[21] = molecular target: T2, Epidermal growth factor receptor; conditions: A549, 0.5 uM
[22] = molecular target: T2, Epidermal growth factor receptor; conditions: A549, 0.5 uM; remark: listed apart in the source
cells [23] = conditions: Homo sapiens, SK-BR-3, 48 h
BT-474 [24] = assay: Induction of apoptosis in human BT474 cells assessed as necrotic cells at 2.5 uM measured after 48 hrs by Annexin V-FITC/propidium iodide staining based flow cytometry (reference value: 0.06%); type: functional
BT-474 [25] = assay: Induction of apoptosis in human BT474 cells assessed as necrotic cells at 1 uM measured after 48 hrs by Annexin V-FITC/propidium iodide staining based flow cytometry (reference value: 0.06%); type: functional
BT-474 [26] = assay: Induction of apoptosis in human BT474 cells measured after 48 hrs by Annexin V-FITC/propidium iodide staining based flow cytometry; type: functional, cell-based
BT-474 [27] = assay: Induction of apoptosis in human BT474 cells assessed as viable cells at 5 uM measured after 48 hrs by Annexin V-FITC/propidium iodide staining based flow cytometry (reference value: 96.76%); type: functional; conditions: BT-474, 48 h, read-out: Activity
BT-474 [28] = assay: Induction of apoptosis in human BT474 cells assessed as necrotic cells at 5 uM measured after 48 hrs by Annexin V-FITC/propidium iodide staining based flow cytometry (reference value: 0.06%); type: functional

Chain of Histone deacetylase 1 (Q13547 whole entry): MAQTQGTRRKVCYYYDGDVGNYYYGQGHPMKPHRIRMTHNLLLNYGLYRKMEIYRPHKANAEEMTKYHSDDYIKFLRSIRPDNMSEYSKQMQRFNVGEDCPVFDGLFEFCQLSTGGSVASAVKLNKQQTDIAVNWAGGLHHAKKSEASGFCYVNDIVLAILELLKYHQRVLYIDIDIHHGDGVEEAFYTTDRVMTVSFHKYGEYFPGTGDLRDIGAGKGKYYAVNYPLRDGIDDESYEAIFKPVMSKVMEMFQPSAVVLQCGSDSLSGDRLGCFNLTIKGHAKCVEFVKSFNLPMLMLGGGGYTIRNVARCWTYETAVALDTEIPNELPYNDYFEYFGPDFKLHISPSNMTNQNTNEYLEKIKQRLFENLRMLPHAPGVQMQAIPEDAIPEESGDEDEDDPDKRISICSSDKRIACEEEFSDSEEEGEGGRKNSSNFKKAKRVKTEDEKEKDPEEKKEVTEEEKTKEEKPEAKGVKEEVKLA
T1 sequence (P04626 whole entry): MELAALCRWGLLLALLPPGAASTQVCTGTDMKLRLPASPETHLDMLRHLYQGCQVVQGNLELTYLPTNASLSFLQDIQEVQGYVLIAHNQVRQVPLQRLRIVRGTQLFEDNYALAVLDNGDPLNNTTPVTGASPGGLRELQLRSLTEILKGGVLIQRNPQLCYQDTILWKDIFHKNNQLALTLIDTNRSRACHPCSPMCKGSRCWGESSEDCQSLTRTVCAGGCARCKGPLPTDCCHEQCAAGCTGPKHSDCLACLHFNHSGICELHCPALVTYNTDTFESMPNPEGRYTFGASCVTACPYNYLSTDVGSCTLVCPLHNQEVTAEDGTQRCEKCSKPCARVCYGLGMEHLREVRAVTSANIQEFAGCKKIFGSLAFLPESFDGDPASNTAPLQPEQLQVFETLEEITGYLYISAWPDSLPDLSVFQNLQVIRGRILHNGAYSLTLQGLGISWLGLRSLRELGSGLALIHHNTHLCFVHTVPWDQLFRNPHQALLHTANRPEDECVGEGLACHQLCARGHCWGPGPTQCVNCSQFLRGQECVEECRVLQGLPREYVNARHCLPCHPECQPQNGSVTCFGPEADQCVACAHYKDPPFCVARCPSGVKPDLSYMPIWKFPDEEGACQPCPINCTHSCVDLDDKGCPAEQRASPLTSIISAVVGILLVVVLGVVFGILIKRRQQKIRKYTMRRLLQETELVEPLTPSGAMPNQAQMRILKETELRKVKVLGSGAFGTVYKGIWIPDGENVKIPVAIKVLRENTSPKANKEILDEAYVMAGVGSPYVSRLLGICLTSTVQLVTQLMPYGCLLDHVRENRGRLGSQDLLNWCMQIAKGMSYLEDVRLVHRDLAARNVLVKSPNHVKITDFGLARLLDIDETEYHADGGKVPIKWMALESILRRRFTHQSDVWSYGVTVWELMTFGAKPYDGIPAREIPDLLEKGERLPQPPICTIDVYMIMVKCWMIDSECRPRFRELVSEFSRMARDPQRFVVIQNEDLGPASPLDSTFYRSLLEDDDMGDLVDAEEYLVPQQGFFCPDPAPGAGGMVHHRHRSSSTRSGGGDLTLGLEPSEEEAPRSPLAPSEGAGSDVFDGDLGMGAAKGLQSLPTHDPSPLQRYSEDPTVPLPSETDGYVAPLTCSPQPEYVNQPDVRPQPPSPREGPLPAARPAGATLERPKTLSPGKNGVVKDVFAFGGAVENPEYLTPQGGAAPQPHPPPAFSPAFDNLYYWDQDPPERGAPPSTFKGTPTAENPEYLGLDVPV
T2 sequence (P00533 whole entry): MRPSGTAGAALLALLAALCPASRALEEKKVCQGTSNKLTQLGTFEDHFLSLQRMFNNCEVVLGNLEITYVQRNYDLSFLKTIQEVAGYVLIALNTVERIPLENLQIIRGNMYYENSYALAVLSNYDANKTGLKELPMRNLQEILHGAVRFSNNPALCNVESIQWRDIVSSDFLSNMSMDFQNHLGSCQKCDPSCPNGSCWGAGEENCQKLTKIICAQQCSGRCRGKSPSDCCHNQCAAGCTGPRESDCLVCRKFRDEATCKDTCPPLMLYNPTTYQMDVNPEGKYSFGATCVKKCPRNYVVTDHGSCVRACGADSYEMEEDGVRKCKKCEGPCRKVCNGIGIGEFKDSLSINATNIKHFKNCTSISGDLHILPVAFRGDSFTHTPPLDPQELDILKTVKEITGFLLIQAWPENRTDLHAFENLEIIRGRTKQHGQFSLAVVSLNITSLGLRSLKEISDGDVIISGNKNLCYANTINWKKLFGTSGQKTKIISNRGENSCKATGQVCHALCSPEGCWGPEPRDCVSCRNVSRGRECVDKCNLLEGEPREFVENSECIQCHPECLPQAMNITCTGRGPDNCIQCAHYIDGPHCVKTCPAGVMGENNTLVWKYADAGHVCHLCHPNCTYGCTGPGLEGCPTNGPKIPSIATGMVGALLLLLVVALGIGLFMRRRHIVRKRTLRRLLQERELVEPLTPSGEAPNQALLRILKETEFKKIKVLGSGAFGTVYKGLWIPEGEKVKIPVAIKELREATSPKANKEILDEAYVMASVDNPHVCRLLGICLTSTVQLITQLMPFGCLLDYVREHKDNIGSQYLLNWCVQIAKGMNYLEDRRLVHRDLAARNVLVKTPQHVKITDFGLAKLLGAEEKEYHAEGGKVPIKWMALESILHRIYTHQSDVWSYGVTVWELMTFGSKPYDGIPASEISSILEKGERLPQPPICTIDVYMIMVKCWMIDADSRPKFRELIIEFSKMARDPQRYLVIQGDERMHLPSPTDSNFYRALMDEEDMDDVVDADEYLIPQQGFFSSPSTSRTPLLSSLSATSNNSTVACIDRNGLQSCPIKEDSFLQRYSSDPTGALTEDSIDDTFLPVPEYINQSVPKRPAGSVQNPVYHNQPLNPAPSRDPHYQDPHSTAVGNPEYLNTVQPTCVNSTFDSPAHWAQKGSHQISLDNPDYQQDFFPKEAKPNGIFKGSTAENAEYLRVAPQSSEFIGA

Compound: C#Cc1cccc(Nc2ncnc3cc(OC)c(OCCCCCCC(=O)NO)cc23)c1 [CUDC-101]
pIC50 [1]: 8.38

Compound: COc1cc(Nc2ncnc3ccc(-c4cn(CCCCCC(=O)NO)nn4)cc23)ccc1Oc1ccccc1
pIC50 [2]: < 6.00
pIC50 (cells [3]): 4.63
pIC50 [4]: 8.24
pIC50 [5]: 7.73
pIC50 (Histone deacetylase 1): 7.58
pIC50 (cells [6]): 4.36

Compound: O=C(CCCCCCn1cc(-c2ccc3ncnc(Nc4ccc(OCc5nccs5)c(Cl)c4)c3c2)nn1)NO
pIC50 [2]: 6.15
pIC50 (cells [3]): 5.54
pIC50 [4]: 8.44
pIC50 [5]: 7.87
pIC50 (Histone deacetylase 1): 8.25
pIC50 (cells [6]): 5.06

Compound: O=C(CCCCCn1cc(-c2ccc3ncnc(Nc4cccc(Cl)c4F)c3c2)nn1)NO
pIC50 [2]: 6.41
pIC50 (cells [3]): < 4.30
pIC50 [4]: 9.57
pIC50 [5]: 8.39
pIC50 (Histone deacetylase 1): 8.85
pIC50 (cells [6]): < 4.30

Compound: COc1cc(Nc2ncnc3ccc(-c4cn(CCCCCCC(=O)NO)nn4)cc23)ccc1Oc1ccccc1
pIC50 [2]: < 6.00
pIC50 (cells [3]): 5.31
pIC50 [4]: 7.94
pIC50 [5]: 7.80
pIC50 (Histone deacetylase 1): 7.89
pIC50 (cells [6]): 4.87

Continued, in another order:

pIC50 [2]: 7.79
pIC50 (cells [3]): 5.65
pIC50 [4]: 8.38
pIC50 [5]: 7.71
pIC50 (Histone deacetylase 1): 8.08
pIC50 (cells [6]): 5.43
Compound: O=C(CCCCCCn1cc(-c2ccc3ncnc(Nc4ccc(OCc5cccc(F)c5)c(Cl)c4)c3c2)nn1)NO

pIC50 [2]: 6.76
inhibition [9]: Dose-dependent effect
pIC50 (cells [11]): 6.31
inhibition [12]: Dose-dependent effect
inhibition [16]: 100%
pIC50 (cells [17]): 5.09
inhibition [18]: 100%
pIC50 (cells [3]): 5.41
inhibition [21]: 100%
inhibition [22]: 100%
pIC50 [4]: 9.92
pIC50 [5]: 8.49
pIC50 (cells [23]): 6.16
pIC50 (Histone deacetylase 1): 9.14
pIC50 (cells [6]): 6.20
Compound: O=C(CCCCCCn1cc(-c2ccc3ncnc(Nc4cccc(Cl)c4F)c3c2)nn1)NO
viability at 1 µM (BT-474 [7]): 86.3%
Activity (BT-474 [8]): 14.83%
Activity (BT-474 [10]): 5.1%
inhibition (A549): Dose-dependent effect
Activity (BT-474 [13]): 19.73%
viability at 2.5 µM (BT-474 [14]): 64.5%
Activity (BT-474 [15]): 22.02%
Activity (BT-474 [19]): 41.84%
Activity (BT-474 [20]): 8.27%
Activity (BT-474 [24]): 0.89%
Activity (BT-474 [25]): 0.34%
Activity (BT-474 [26]): Dose-dependent effect
viability at 5 µM (BT-474 [27]): 34.8%
Activity (BT-474 [28]): 1.36%

pIC50 [2]: 6.78
pIC50 (cells [3]): 4.58
pIC50 [4]: 9.19
pIC50 [5]: 8.02
pIC50 (Histone deacetylase 1): 8.15
pIC50 (cells [6]): < 4.30
Compound: O=C(CCCCCn1cc(-c2ccc3ncnc(Nc4ccc(F)c(Cl)c4)c3c2)nn1)NO
